The results in this text go back to ChEMBL document CHEMBL4513216, “Probing the Open Global Health Chemical Diversity Library for Multistage-Active Starting Points for Next-Generation Antimalarials” (ACS Infect Dis, 2020).

The series can be described thus: Toxicity liver stage against HepG2, at 10uM. In kind it is cell-based. On the set-up: test concentration 10 uM, cell line HepG2-A16-CD81EGFP. The note with it: human, HepG2-A16-CD81EGFP cells; read-out: INHIBITION
In a few lines: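 Uninfected HepG2-A16-CD81EGFP cells, 3 × 10^3 per well, 1536-well, plated on prespotted compound at 10 μM final, parasite-free screening media added to match infected plates; puromycin 10 μM positive, DMSO 0.5% negative; run in parallel with 48 h PbLuc assay at 37 °C, 5% CO2; viability by CellTiter-Glo luminescence, normalized to controls.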

In the case of `COc1ccc(CNC(=O)CCc2nnc3ccccn3c2=O)cc1`, the cytotoxicity at 10 µM is -13.5%. In the case of `Cc1cc(C(=O)N2CCCC2c2nc(C)cc(O)n2)on1` (stereo not drawn) it was -15.2%; in that of `Cn1ccnc1C1CCN(CCC2CCOC2)CC1` (stereo not drawn), -4.06%. In the case of `Cc1oncc1C(=O)N1CCC(O)(CN2CCOCC2)C(C)(C)C1` (stereo not drawn), the cytotoxicity at 10 µM is -5.26%. Under `Cn1ccnc1CN1CCC2(CC1)COCCN(S(C)(=O)=O)C2` stands 3.39%. In the case of `Cc1nc(CN2CCC3(CC2)CC(=O)N(C)c2ccccc23)cs1`, the cytotoxicity at 10 µM is 0.0115%.

`Cc1nc(C2CCCN2Cc2cc(Cl)c3c(c2)OCCCO3)no1` (stereo not drawn): the cytotoxicity at 10 µM turned out to be 10.3%. `CN(C)c1ncncc1NC(=O)Cc1c[nH]c2ccc(F)cc12`: the cytotoxicity at 10 µM is -9.74%. For `Cc1ccccc1CC1(CO)CCCN(c2ncccc2C#N)C1` (stereo not drawn), the cytotoxicity at 10 µM was -1.16%. For the compound `COc1ccc(NS(=O)(=O)c2cnc(NC(C)=O)s2)cc1`, the cytotoxicity at 10 µM stood at 10.9%. `CN(CC(O)CO)c1nc(-c2cccnc2)nc2c1CCNC2` (stereo not drawn): the cytotoxicity at 10 µM was -0.0186%. In the case of `COc1ccccc1-c1ncc(CN2CCC3(CCN(C)C3)CC2)cn1` it was 3.92%; in that of `CC1CN(C(=O)NCc2cnn(-c3ccc(F)cc3F)c2)CCO1` (stereo not drawn), 2.18%; in that of `Cc1ccc(N2Cc3c(CN(C)C)nn(C)c3C2)nn1`, 2.47%. For `c1coc(CN2CCC3(CC2)COC(COCC2CC2)C3)c1` (stereo not drawn), the cytotoxicity at 10 µM is -4.37%. Under `CC(c1nc(C2CC2)no1)N1CCN(Cc2ccccc2)CC1` (stereo not drawn) stands -5%; under `Clc1cccc(C[C@@H]2NCCC[C@@H]2Nc2cccc(Cl)c2)c1`, 86%. Under `Fc1ccc(OC2CCN(Cc3nnc(-c4ccco4)o3)CC2)cc1` stands -2.56%. Under `Cc1cc(C)c(CNC(=O)N(C)Cc2nnc3n2CCC3)c(=O)[nH]1` stands -10.5%; under `CC(C)Nc1nc(O)cc(C2CC(=O)N(Cc3ccccc3)C2)n1` (stereo not drawn), -28.5%. Regarding `Cc1ccc(-c2cc(N)c(=O)n(CC(=O)NCC3CC3)n2)s1`, the cytotoxicity at 10 µM stood at 10.3%. Regarding `CCSc1ncc(-c2cc(C3CC3)nc(N)c2C#N)cn1`, the cytotoxicity at 10 µM amounted to 6.99%. As to `CCc1nccn1C1CCCN(C(=O)CCCNc2ncccn2)C1` (stereo not drawn), the cytotoxicity at 10 µM is -1.3%. In the case of `Cc1ccc(CN(C)C(=O)CN2CCOC(Cn3cccn3)C2)o1` (stereo not drawn) it was -0.906%; in that of `CCOCCC1(CNC(=O)c2ccncc2)CCC1`, 4.11%.

As for `CCn1nc(C)cc1C(=O)N1C[C@@H]2C[C@@H](C)O[C@@H]2C1`, the cytotoxicity at 10 µM is 5.53%. `Cc1ccc(C(=O)N(C)Cc2ccc3c(c2)OCCO3)c(=O)[nH]1`: the cytotoxicity at 10 µM is -9.24%. As for `COc1cccc(CNC(=O)CCNS(=O)(=O)c2ccc(C)cc2)c1`, the cytotoxicity at 10 µM was -137%. `CSc1ccsc1C(=O)NS(=O)(=O)c1cccc(C#N)c1`: the cytotoxicity at 10 µM is 7.49%. On to `Cc1nc(O)cc(C2CCN(Cc3cccc(F)c3F)C2)n1` (stereo not drawn), for which the cytotoxicity at 10 µM is -1.19%. For the compound `Cc1nc(Cc2ccccc2)nc2sc(C(=O)O)c(C)c12`, the cytotoxicity at 10 µM is 0.986%.

For `O=S(=O)(N1CCOCC1)N1CCOC(CCc2ccccc2)C1` (stereo not drawn), the cytotoxicity at 10 µM is -2.55%. Take `Cc1ccc(C(C)NC(=O)Nc2ccccc2CN2CCOCC2)o1` (stereo not drawn): the cytotoxicity at 10 µM was found to be 3.25%. As for `CCOC1COC2(CCN(Cc3cccc(C)n3)CC2)C1` (stereo not drawn), the cytotoxicity at 10 µM turned out to be 11.8%.

`CC(SCCNS(=O)(=O)c1cnn(C)c1)c1cccc(F)c1` (stereo not drawn): the cytotoxicity at 10 µM came out at 17.3%.

Regarding `O=C1CC2(CCSC2)C(=O)N1Cc1coc(-c2ccc(F)cc2)n1` (stereo not drawn), the cytotoxicity at 10 µM was found to be 6.88%.

Regarding `CCc1ncc(C(=O)NCCNc2ccncc2)s1`, the cytotoxicity at 10 µM was -9.7%. `Cc1nc2c(c(C)c1CC(=O)NCc1ccccc1F)c(=O)[nH]n2C`: the cytotoxicity at 10 µM was -5.52%. For `CC(C)NC(=O)CCNC(=O)Nc1ccc(-n2cncn2)c(F)c1`, the cytotoxicity at 10 µM worked out at 0.485%. In the case of `O=C(CCN1CCc2cncnc2C1)N1CCc2sccc2C1` it was 2.37%; in that of `CC(=O)N(C)c1nc(CN2CCCC2Cn2cncn2)cs1` (stereo not drawn), -1.01%; in that of `O=C1CC(c2ccc(C(=O)O)cc2)c2ncn(-c3ccccc3Cl)c2N1` (stereo not drawn), 2.03%. Under `CC(=O)N1CCC2(CC1)[C@@H]1CN(C(=O)N(C)C)C[C@@H]1C(=O)N2C` stands 2.38%; under `CCC(CNC(=O)Cc1c(C)noc1C)N1CCCC1` (stereo not drawn), -46.3%; under `CN1CCN(CCCNC(=O)C2CCCCC2)CC1`, -1.82%.

On to `O=C(NCCn1ccnc1)N1CCN(Cc2ccsc2)CC1`, for which the cytotoxicity at 10 µM is -15.3%. Regarding `CN1CCC(O)(CCNC(=O)[C@@]23CNC[C@@H]2CN(C2CCCC2)C3)CC1`, the cytotoxicity at 10 µM was -1.92%. Take `O=C(c1cc(-n2cccn2)ccn1)N1CCOc2ccncc21`: the cytotoxicity at 10 µM was 10.6%. With `COc1cc(CNCc2ccnc(N3CCCC3)c2)cc(OC)c1`, the cytotoxicity at 10 µM turned out to be 8.8%. Regarding `COCc1noc(CN2CCCCC2CCc2cccs2)n1` (stereo not drawn), the cytotoxicity at 10 µM came to 0.642%. In the case of `CC(C)c1nccc(CN(C)Cc2cccc(-n3cccn3)c2)n1` it was -2.44%; in that of `CCS(=O)(=O)N1CCc2ccc(=O)n(CC3CC3)c2CC1`, 7.95%; in that of `Cn1cccc1CN1CCC2(CCCN(C(=O)c3cnccn3)C2)C1` (stereo not drawn), -6.36%. Under `CN1CCC(C(=O)N2CCCN(c3cccnn3)CC2)C1` (stereo not drawn) stands -8.82%.

As to `Nc1nccc(N2CCC(c3cc(Cc4ccccc4)n[nH]3)CC2)n1`, the cytotoxicity at 10 µM is 38.9%. Under `CSc1cc2c(cc1NC(=O)N(C)Cc1ccncc1)OCCO2` stands 11.4%; under `CCNc1c(NC(=O)NC(C)C)c(=O)oc2ccccc12`, 1.1%. With `Fc1cnccc1CN1CCC2(CCN2c2ncccn2)C1` (stereo not drawn), the cytotoxicity at 10 µM is -111%. `CCn1ccnc1CN1CCN(CC(O)c2ccco2)CC1` (stereo not drawn): the cytotoxicity at 10 µM was -4.57%. `COc1ccc(CC(=O)NCCCc2nnc3nc(C)cc(C)n23)cc1`: the cytotoxicity at 10 µM was 4.45%. Consider `CC(Cn1cncn1)NCCN1CCc2ccccc21` (stereo not drawn), for which the cytotoxicity at 10 µM is -3.21%.

`Cc1nc(CNC(=O)NC2CCCN(c3ncccn3)C2)cs1` (stereo not drawn): the cytotoxicity at 10 µM was -140%. Regarding `CCCc1nc(N2CCCN(c3ccncc3)CC2)c2cnn(C)c2n1`, the cytotoxicity at 10 µM is -2.47%. For `O=C(O)c1csc(NCCc2ccccc2)n1`, the cytotoxicity at 10 µM came out at 0.501%. On to `O=C(c1cccc(O)c1)N1CCN(Cc2nnc(C3CCC3)o2)CC1`, for which the cytotoxicity at 10 µM was -8.52%. In the case of `Cc1cc(=O)n2nc(Oc3ccc(C#N)cc3Cl)sc2n1` it was 1.15%; in that of `CCc1cnc(N)nc1N[C@@H](C)c1ncccc1C`, -3.94%; in that of `CCC[C@H]1CN(c2cncc(C(=O)N(C)C)n2)C[C@@H]1N(C)C`, -7.83%. `Cc1cc(C)n(CC2CCCN2C(=O)Cc2cn3ccsc3n2)n1` (stereo not drawn): the cytotoxicity at 10 µM is -12.5%. In the case of `Fc1ccccc1-c1cc(N2[C@@H]3CC[C@H]2CNC3)n2nccc2n1` it was 23.1%; in that of `CN(CCOCC(F)(F)F)CC1CCN(CCO)CC1`, 5.68%.

For the compound `CCn1cc(-c2cc(-c3cc(CC(=O)O)cs3)nc(N)c2C#N)c(C)n1`, the cytotoxicity at 10 µM amounted to 1.16%. In the case of `CCc1nnc(CN(C)C(=O)CN2CC(c3ccccc3)CC2=O)o1` (stereo not drawn) it was -2.96%. In the case of `CC(=O)c1c(N(C)C)ccnc1C(F)(F)F` it was 1.1%; in that of `CC1(C(=O)N2CCOCC2)CN(Cc2ccccc2F)CCO1` (stereo not drawn), 2.03%. In the case of `CC(=O)N(Cc1noc(C)n1)C1CCN(Cc2ccccc2C#N)C1` (stereo not drawn) it was -1.76%; in that of `OC1CCCN(Cc2ccc(F)c3cccnc23)C1` (stereo not drawn), 4.75%; in that of `COCCC(Cc1cccc(Br)c1)C(=O)O` (stereo not drawn), 9.21%.

With `CCS(=O)(=O)CCNC(=O)NC(C)c1cc(C)sc1C` (stereo not drawn), the cytotoxicity at 10 µM is -3.4%. Regarding `OCc1cc2ccccc2nc1N1CCCC1`, the cytotoxicity at 10 µM was -8.82%. In the case of `Cc1noc([C@@H]2C[C@H]3CN(Cc4scnc4C)C[C@H]3O2)n1` it was -136%. `CC(NC(=O)N(C)Cc1ccsc1)c1ccc2c(c1)NC(=O)CO2` (stereo not drawn): the cytotoxicity at 10 µM is -7.77%. On to `CC(=O)c1ccc(NC(=O)c2ccc3c(c2)C2(CCCCC2)CN3)cc1`, for which the cytotoxicity at 10 µM is -108%. With `CN(C)CCN1CCN(C)c2nc(-c3ccccc3)ncc2C1=O`, the cytotoxicity at 10 µM is -11.6%. With `Cc1csc(CNC(=O)N(C)Cc2nnc3n2CCC3)n1`, the cytotoxicity at 10 µM is -4.75%.

Turning to `c1cc(CN2CCCn3nnc(COCC4CC4)c3C2)ccn1`, the cytotoxicity at 10 µM was -113%. As for `CC(=O)c1cc2c(=O)[nH]c(=O)n(C)c2nc1C`, the cytotoxicity at 10 µM was -2.89%. `COc1cc(C2(C(=O)NC3CCC4(CC3)OCCO4)CC2)ccc1C`: the cytotoxicity at 10 µM was -13.2%.

Consider `CC(C)Nc1cccc(CNC(=O)N2CCCC2)c1`, for which the cytotoxicity at 10 µM was found to be 1.98%.

With `Cc1cc(C(=O)NC(CC(C)C)C(=O)Nc2cc[nH]n2)c(C)o1` (stereo not drawn), the cytotoxicity at 10 µM is -11.7%.

For the compound `O=C(C1CCCO1)N1CCc2nnc(Cn3cccc3)n2CC1` (stereo not drawn), the cytotoxicity at 10 µM was 13.9%. As for `O=c1cc(Cn2cncn2)nc2n1CCCN(Cc1ccsc1)C2`, the cytotoxicity at 10 µM is -0.123%.

As for `NC(=O)C1CCN(c2nc3nccc(-c4ccccn4)c3c(=O)[nH]2)CC1`, the cytotoxicity at 10 µM was -9.24%.

With `COCCNC(=O)NCCc1cccc(OC)c1O`, the cytotoxicity at 10 µM stood at 9.31%. For the compound `O=C(c1n[nH]cc1Br)N1CCOCC1`, the cytotoxicity at 10 µM was 5.31%. As to `CNC(=O)CC1CC2(CCNCC2)c2cc(F)ccc21` (stereo not drawn), the cytotoxicity at 10 µM is -107%.

In the case of `Cc1ccc(N2CCCC(NCc3ccc(C)o3)C2)nn1` (stereo not drawn), the cytotoxicity at 10 µM amounted to 0.0722%.

Take `O=C(O)c1ccc(CNC(=O)C2CCN(C(=O)C3CCC3)CC2)s1`: the cytotoxicity at 10 µM was 0.993%.
